Experimental data: PubChem BioAssay AID602174 (The Scripps Research Institute Molecular Screening Center, 2012)

These molecules were tested on MCF7 proliferation, sulforhodamine B absorbance (assay: MCF7 cell proliferation modulation, late-stage follow-up, counter-screen for AHR activator project, absorbance (AID 602174)). Conditions: at 10 µM.
In short: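 System: MCF7 cell line; Quantity: 2,000 cells per well; Replicates: triplicate or more wells; Buffer or medium: alpha-MEM plus 10% FBS; Measured by: SRB absorbance, 490 nm with 650 nm background subtracted; Schedule: 24 h post-seeding before treatment, then 8–10 day compound exposure at 37 °C.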

Row | Structure (SMILES) | proliferation change
1 | Cc1nc(N)nc(Nc2ccc(Cl)cc2)c1Br | -86.8%
2 | Cc1nnc(N2C(=O)c3cccc4c([N+](=O)[O-])ccc(c34)C2=O)s1 | -79%
3 | CCOC(=O)Cc1cc(-c2ccc(O)cc2)nc2ccc3ccccc3c12 | -84.8%
4 | CCOc1ccc(-c2cc(C)n3nc(C(N)=O)cc3n2)cc1 | -20.5%
5 | Cc1ccc(-c2cc(-c3cccs3)[nH]n2)c(O)c1 | -98.1%
6 | Cn1c(C(=O)N2CCC(C(N)=O)CC2)cc2cc(Cl)ccc21 | -49.2%
7 | Cc1csc(SCC(=O)Nc2ccc(Cl)cn2)n1 | -63.2%
8 | COc1ccc(NC(=O)c2cccc3c(Br)cccc23)cc1 | -59.5%
9 | Cc1c(-c2ccn[nH]2)cc(NC(=O)c2ccc(Cl)cc2)c(=O)n1N | -73%
10 | COc1ccccc1NC(=O)c1ccc(C(=O)Nc2ccccc2OC)nc1 | -90.8%
